Laboratory results: ChEMBL document CHEMBL1142971, “NO-donor COX-2 inhibitors. New nitrooxy-substituted 1,5-diarylimidazoles endowed with COX-2 inhibitory and vasodilator properties” (J Med Chem, 2007)

What was measured:
[1] = species: Rattus norvegicus; test: Vasodilation of phenylephrine-induced contraction in Wistar rat aorta; type: functional
Summary of the method: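 Thoracic aortic strips from male Wistar rats (180-200 g) were equilibrated 120 min and precontracted with 1 μM L-phenylephrine. At plateau, cumulative concentrations of vasodilator were added, with DMSO as vehicle. Relaxation was recorded isometrically and reported as EC50 ± SE (μM).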

[2] = target: Prostaglandin G/H synthase 1 (Homo sapiens, UniProt P23219); test: Inhibition of COX1 in human whole blood assessed as TxB2 production after 1 hr; type: tissue-based
Prostaglandin G/H synthase 1, sequence (P23219 whole entry): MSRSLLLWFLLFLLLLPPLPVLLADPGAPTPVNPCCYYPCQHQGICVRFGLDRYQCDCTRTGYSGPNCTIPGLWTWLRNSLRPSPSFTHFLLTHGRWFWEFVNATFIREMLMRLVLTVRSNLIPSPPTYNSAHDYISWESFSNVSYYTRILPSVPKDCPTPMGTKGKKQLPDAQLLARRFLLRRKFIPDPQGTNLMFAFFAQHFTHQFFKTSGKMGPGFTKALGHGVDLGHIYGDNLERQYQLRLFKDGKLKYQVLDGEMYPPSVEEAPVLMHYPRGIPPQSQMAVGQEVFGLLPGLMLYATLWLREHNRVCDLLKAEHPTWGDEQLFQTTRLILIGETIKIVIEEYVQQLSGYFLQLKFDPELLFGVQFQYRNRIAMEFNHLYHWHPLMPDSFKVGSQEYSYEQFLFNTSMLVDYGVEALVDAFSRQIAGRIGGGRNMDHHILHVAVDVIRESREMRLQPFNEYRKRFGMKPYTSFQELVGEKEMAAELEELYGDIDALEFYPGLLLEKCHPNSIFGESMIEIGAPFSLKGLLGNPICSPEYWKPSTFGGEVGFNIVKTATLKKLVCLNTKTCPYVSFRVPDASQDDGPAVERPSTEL

[3] = Stability in human whole blood at 100 uM after 24 hrs; type: ADME, tissue-based; conditions: read-out: Stability
Summary of the method: (§1)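 Compound incubated at 37 ± 0.5 °C in human serum or human whole blood. Aliquots taken at set times were diluted 1:2 with acetonitrile containing 0.1% TFA to deproteinize, then sonicated, vortexed, centrifuged 15 min at 2150 × g and filtered.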

[4] = target: T1, Prostaglandin G/H synthase 2 (Homo sapiens, UniProt P35354)
T1 sequence (P35354 whole entry): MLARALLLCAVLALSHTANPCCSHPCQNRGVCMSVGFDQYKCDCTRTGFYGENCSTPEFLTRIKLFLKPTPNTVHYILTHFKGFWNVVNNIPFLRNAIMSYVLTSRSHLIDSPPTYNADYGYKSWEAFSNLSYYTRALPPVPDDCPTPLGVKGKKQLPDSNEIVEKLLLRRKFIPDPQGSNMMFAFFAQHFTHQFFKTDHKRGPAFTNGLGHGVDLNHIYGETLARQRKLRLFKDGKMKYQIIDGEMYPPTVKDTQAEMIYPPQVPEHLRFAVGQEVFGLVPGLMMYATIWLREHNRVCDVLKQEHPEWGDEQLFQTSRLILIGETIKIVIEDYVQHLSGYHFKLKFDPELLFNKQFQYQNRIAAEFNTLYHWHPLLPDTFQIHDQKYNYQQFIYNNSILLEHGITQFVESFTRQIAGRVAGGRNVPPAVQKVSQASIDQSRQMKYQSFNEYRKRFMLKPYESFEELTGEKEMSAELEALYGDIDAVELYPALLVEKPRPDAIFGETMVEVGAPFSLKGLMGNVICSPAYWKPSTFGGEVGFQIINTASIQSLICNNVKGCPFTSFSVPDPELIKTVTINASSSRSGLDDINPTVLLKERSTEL

[5] = species: Rattus norvegicus; test: Vasodilation of phenylephrine-induced contraction in Wistar rat aorta in the presence of ODQ; type: functional
Summary of the method: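 Rat aortic strips (male Wistar, 180-200 g) were equilibrated 120 min. 1 μM ODQ (sGC inhibitor) was added to the bath 5 min before contraction with 1 μM L-phenylephrine. At plateau, cumulative vasodilator concentrations were added. Isometric relaxation was recorded and given as EC50 ± SE (μM).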

[6] = Stability in human serum at 100 uM after 24 hrs; type: ADME, cell-free; conditions: read-out: Stability; summary of the method: as §1
[7] = species: Rattus norvegicus; test: Vasodilation of phenylephrine-induced contraction in Wistar rat aorta in the presence of HbO2; type: functional

EC50 [1] | IC50 [2] | remaining at 24 h, 100 µM [3] | IC50 [4] | EC50 [5] | remaining at 24 h, 100 µM [6] | SMILES | EC50 [7]
0.1 µM | > 100 µM | 64.1% | 16 µM | 18 µM | > 98% | NS(=O)(=O)c1ccc(-n2cnc(Cl)c2-c2ccc(OCCCO[N+](=O)[O-])c(F)c2)cc1 | 
0.051 µM | > 100 µM | 58.8% |  | 12 µM | > 98% | NS(=O)(=O)c1ccc(-n2cnc(Cl)c2-c2ccc(OCCO[N+](=O)[O-])c(F)c2)cc1 | 
 | > 100 µM |  | > 100 µM |  |  | NS(=O)(=O)c1ccc(-n2cnc(Cl)c2-c2ccc(OCCCO)c(F)c2)cc1 | 
0.078 µM | > 100 µM | 60.6% | 14 µM | 6.3 µM | > 98% | CS(=O)(=O)c1ccc(-n2cnc(Cl)c2-c2ccc(OCCCO[N+](=O)[O-])c(F)c2)cc1 | 
 | 5.8 µM |  | 0.09 µM | 24 µM |  | COc1ccc(-c2c(Cl)ncn2-c2ccc(S(C)(=O)=O)cc2)cc1F | 
 | > 100 µM |  | 56 µM |  |  | CS(=O)(=O)c1ccc(-n2cnc(Cl)c2-c2ccc(OCCO)c(F)c2)cc1 | 
0.021 µM | > 100 µM | 53.3% |  | 6.5 µM | > 98% | CS(=O)(=O)c1ccc(-n2cnc(Cl)c2-c2ccc(OCCO[N+](=O)[O-])c(F)c2)cc1 | 
 | > 100 µM |  | 20 µM |  |  | NS(=O)(=O)c1ccc(-n2cnc(Cl)c2-c2ccc(OCCO)c(F)c2)cc1 | 
 | 1.9 µM |  |  | 25 µM |  | COc1ccc(-c2c(Cl)ncn2-c2ccc(S(N)(=O)=O)cc2)cc1F [CIMICOXIB] | 
 | > 100 µM |  | > 100 µM |  |  | CS(=O)(=O)c1ccc(-n2cnc(Cl)c2-c2ccc(OCCCO)c(F)c2)cc1 | 

SMILES | EC50 [1] | IC50 [2] | remaining at 24 h, 100 µM [3] | IC50 [4] | EC50 [5] | remaining at 24 h, 100 µM [6] | EC50 [7]
O=[N+]([O-])O[C@H]1CO[C@H]2[C@@H]1OC[C@H]2O[N+](=O)[O-] [ISOSORBIDE DINITRATE] | 4.7 µM |  |  |  | > 100 µM |  | 55 µM
CS(=O)(=O)c1ccc(-n2cnc(Cl)c2-c2ccc(OCC(CO[N+](=O)[O-])O[N+](=O)[O-])c(F)c2)cc1 (centres undefined) |  | > 100 µM | 43.6% | 76 µM | > 100 µM | > 97% | 0.061 µM
